Tests used:
[1] = tested on: T. gondii; assay: T. gondii growth inhibitory assay; format: cell-based, Toxoplasma gondii; conditions: for IC50: read-out: IC50 T. gondii (anti-Toxoplasma IC50); for selectivity ratio at 48 h: human, Selectivity index (SI) = Cytotoxicity IC50/Anti-parasitic IC50, HFF cytotoxicity IC50 / anti-Toxoplasma IC50
How it was run: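 YFP-expressing RH-strain tachyzoites (~3500/well) were added to confluent HFF in supplemented IMDM. Test compound in DMSO (20 μM single dose, or 0–8 μM / 0–40 μM series) was added immediately or 2 h post-infection. Atovaquone 0.48 μM was the positive control; DMSO the negative. After 48 h at 37 °C/5% CO2, parasite YFP fluorescence was quantified by microscopy. IC50 came from triplicate-mean dose–response curves. SI = HFF cytotoxicity IC50/anti-Toxoplasma IC50.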

[2] = Cytotoxicity assay; format: cell-based; conditions: human, uninfected HFF cells
How it was run: (§1)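 Confluent host cells were used: HCT-8 in phenol-red-free supplemented RPMI 1640, HFF in phenol-red-free DMEM with 10% FBS. Test compound in DMSO was added at 0–700 μM, with matched DMSO controls, for 48 h at 37 °C/5% CO2. WST-1 was added for 1 h in the dark and absorbance read at 420 nm. Viability inhibition was taken relative to DMSO. IC50 came from dose–response curves of triplicate means.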

[3] = tested on: Cryptosporidium; conditions: read-out: anti-Cryptosporidium IC50; ref Li et al., 2019; cited from earlier work
[4] = tested on: C. parvum; assay: C. parvum growth inhibitory assay; format: cell-based, Cryptosporidium parvum
How it was run: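 Sporozoites were excysted (HBSS, 60 min at 37 °C, then 1.5% sodium taurocholate, 60 min) and […]. 4 × 10^4 were added per well to confluent HCT-8 cells in supplemented RPMI-1640. […] After 72 h at 37 °C/5% CO2: fixed, antibody-stained, microscopy fluorescence quantified. […] Triplicate, ≥3 repeats.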

[5] = Cytotoxicity assay; format: cell-based; conditions: human, uninfected HCT-8 cells
How it was run: as §1

[6] = Toxoplasma gondii, HFF, 48 h, read-out: Inhibition of T. gondii growth

| SMILES | IC50 ([1]; Toxoplasma gondii, HFF, 48 h) | inhibition at 20 µM [1, 6] | selectivity ratio at 48 h [1] | IC50 at 48 h [2] | also measured |
| --- | --- | --- | --- | --- | --- |
| O=C(NC(=O)c1ccc(F)c(F)c1F)OC1C2CC3CC(C2)CC1C3 (stereo not drawn) [JS-2-35, Adamantan-2-yl (2,3,4-trifluorobenzoyl)carbamate] | 10.5 µM | ~80% | 5.6 | 59.2 µM | – |
| CC(C)=CCC/C(C)=C/CNC(=O)NC(=O)c1ccc(F)c(F)c1F [JS-2-20, (E)-N-((3,7-Dimethylocta-2,6-dien-1-yl)carbamoyl)-2,3,4-trifluorobenzamide] | 10.9 µM | ~80% | 5.7 | 62.6 µM | – |
| NC[C@@H]1O[C@H](O[C@H]2[C@@H](O)[C@H](O[C@@H]3[C@@H](O)[C@H](N)C[C@H](N)[C@H]3O[C@H]3O[C@H](CO)[C@@H](O)[C@H](O)[C@H]3N)O[C@@H]2CO)[C@H](N)[C@@H](O)[C@@H]1O [paromomycin] | – | – | – | – | IC50 [3]: 450 µM |
| COc1ccccc1C(=O)NC(=O)NC(=O)c1ccccc1OC [JS-1-09, N,N′-Carbonylbis(2-methoxybenzamide)] | 1.21 µM | ~100% | ~53 | 64 µM | Inhibition of T. gondii growth ([1]; 8 μM compound, 48 h): almost completely inhibited; Selectivity index (SI) = Cytotoxicity IC50/Anti-parasitic IC50 ([1]; HFF cytotoxicity IC50 / anti-Toxoplasma IC50): 52.9 |
| CC(C)=CCC/C(C)=C\COC(=O)NC(=O)C12CC3CC(CC(C3)C1)C2 [GMG-1-09, (Z)-3,7-Dimethylocta-2,6-dien-1-yl (adamantane-1-carbonyl)carbamate] | – | – | – | – | IC50 T. gondii (anti-Toxoplasma IC50) ([1]; YFP-expressing RH tachyzoites in HFF cells, 48 h of culture): not potent; inhibition at 20 µM ([4]; Cryptosporidium parvum, HCT-8, read-out: Inhibition of C. parvum growth): ~70%; selectivity ratio at 72 h ([4]; human, Selectivity index (SI) = Cytotoxicity IC50/Anti-parasitic IC50, HCT-8 cytotoxicity IC50 / anti-Cryptosporidium IC50): ~14; IC50 at 48 h [5]: 450 µM |
| O=C1C(O)=C([C@H]2CC[C@H](c3ccc(Cl)cc3)CC2)C(=O)c2ccccc21 [atovaquone, reference compound] | – | – | – | – | inhibition at 0.5 µM [1, 6]: ~100% |
| O=C(NC(=O)c1ccc(F)c(F)c1F)OC12CC3CC(CC(C3)C1)C2 [JS-2-49, Adamantan-1-yl (2,3,4-trifluorobenzoyl)carbamate] | 12.1 µM | ~90% | 5.4 | 65.5 µM | – |
